Each block holds one molecule with its values, some of them ahead of it.
How the values were obtained:
[1] = test system: OVCAR-8 conditioned media; test: Cleavage of MMP9 substrate by OVCAR-8 conditioned media; format: biochemical, human
[2] = molecular target: mouse MMP9 (Mus musculus, UniProt P41245); test: Cleavage of substrate by mouse MMP9; format: biochemical
[3] = test system: OVCAR-8 tumour nodules; test: HE4 blood ELISA in orthotopic OVCAR-8 ovarian cancer model; format: in vivo, mouse; settings: blood biomarker, plasma ELISA; n = 10
Method in brief: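 Female NCr nude mice, 3–4 weeks old, were injected intraperitoneally with 2 × 10⁶ luciferase-expressing OVCAR-8 cells; tumour burden was followed by IVIS luminescence. About 200 μL blood was spiked with EDTA to a final 5 mM and cells were pelleted. Plasma was stored at -20 °C, then HE4 measured by quantikine ELISA per kit protocol.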

Sequence of mouse MMP9 (P41245 108-730): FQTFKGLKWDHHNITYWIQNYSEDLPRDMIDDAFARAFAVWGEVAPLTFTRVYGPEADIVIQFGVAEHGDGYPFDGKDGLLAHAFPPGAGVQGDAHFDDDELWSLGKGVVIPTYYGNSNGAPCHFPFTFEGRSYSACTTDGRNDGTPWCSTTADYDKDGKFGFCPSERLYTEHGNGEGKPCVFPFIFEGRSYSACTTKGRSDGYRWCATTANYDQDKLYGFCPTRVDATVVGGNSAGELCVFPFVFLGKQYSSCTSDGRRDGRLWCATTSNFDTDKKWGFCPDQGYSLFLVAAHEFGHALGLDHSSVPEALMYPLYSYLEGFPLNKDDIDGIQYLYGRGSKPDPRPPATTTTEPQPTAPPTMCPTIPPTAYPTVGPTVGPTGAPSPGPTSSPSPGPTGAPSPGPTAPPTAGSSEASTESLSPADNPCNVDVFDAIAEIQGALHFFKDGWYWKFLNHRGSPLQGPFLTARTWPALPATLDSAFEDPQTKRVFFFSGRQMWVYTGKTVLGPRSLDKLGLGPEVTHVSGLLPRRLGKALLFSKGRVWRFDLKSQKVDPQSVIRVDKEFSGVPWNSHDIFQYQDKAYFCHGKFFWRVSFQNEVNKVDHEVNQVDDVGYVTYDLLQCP

Molecule: CNC(=O)[C@@H](NC(=O)[C@H](CC(C)C)[C@H](O)C(=O)NO)C(C)(C)C [Marimistat, reference compound]
inhibition of cleavage of MMP9 substrate by OVCAR-8 conditioned media [1]: can be inhibited

cleavage by mouse MMP9 [2]: cleaves
Molecule: 5FAM-GGPLGVRGKK(CPQ2)-PEG2-C [MMP9 substrate]
cleavage by OVCAR-8 conditioned media [1]: can cleave

B1: HE4: clinical blood biomarker secreted by OVCAR-8 cells, measured by ELISA as comparator diagnostic (protein, UniProt Q14508 31-124, looked up)
WAP four-disulfide core …: EKTGVCPELQADQNCTQECVSDSECADNLKCCSAGCATFCSLPNDKEGSCPQVNINFPQLGLCRDQCQVDSQCPGQMKCCRNGCGKVSCVTPNF
ROC-AUC at 2-weeks [3]: 0.51
ROC-AUC at 3-weeks [3]: 0.93

Source: article PMC5621765 (Nature biomedical engineering, 2017)
